Data from ChEMBL document CHEMBL1255409, “In vitro activity of ceftaroline against 623 diverse strains of anaerobic bacteria” (2010).
Converted amounts (≈) assume the structure as drawn.

Columns and labels:
[1] = tested on: Clostridium paraputrificum; test: Antimicrobial activity against Clostridium paraputrificum under anaerobic conditions after 44 hrs by CLSI-M11-47 protocol based agar dilution method; type: functional
Method in brief: (§1)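 Reference agar dilution per CLSI M11-A7 with plates made on test day. Clinical isolates were stored at −70°C in 20% skim milk, subcultured twice, and 48-h cell paste was suspended in brucella broth to 0.5 McFarland. About 10^5 CFU/spot was applied with a Steers replicator. Plates were incubated 44 h at 37°C anaerobically. MIC was the lowest concentration giving complete inhibition or marked growth reduction versus the drug-free control.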

Prevotella corporis = test: Antimicrobial activity against Prevotella corporis under anaerobic conditions after 44 hrs by CLSI-M11-47 protocol based agar dilution method; type: functional
Method in brief: (§2)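 Clinical isolates were stored at −70°C in 20% skim milk and identified phenotypically or by partial 16S rRNA sequencing. Each strain was subcultured twice from frozen stock. Cell paste from 48-h cultures was suspended in brucella broth to a 0.5 McFarland standard. About 10^5 CFU per spot were applied by Steers replicator to agar dilution plates prepared on the day of testing. Plates were incubated 44 h at 37°C in an anaerobic chamber. MIC was taken as the lowest concentration giving complete inhibition or marked reduction of growth versus the drug-free control.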

[2] = tested on: Porphyromonas asaccharolytica; test: Antimicrobial activity against Porphyromonas asaccharolyticus under anaerobic conditions after 44 hrs by CLSI-M11-47 protocol based agar dilution method; type: functional; method in brief: as §2
Schaalia odontolytica = test: Antimicrobial activity against Actinomyces odontolyticus under anaerobic conditions after 44 hrs by CLSI-M11-47 protocol based agar dilution method; type: functional; method in brief: as §1
[3] = tested on: Enterocloster clostridioformis; test: Antimicrobial activity against Clostridium clostridioforme under anaerobic conditions after 44 hrs by CLSI-M11-47 protocol based agar dilution method; type: functional; method in brief: as §1
Parabacteroides merdae = test: Antimicrobial activity against Bacteroides merdae under anaerobic conditions after 44 hrs by CLSI-M11-47 protocol based agar dilution method; type: functional; method in brief: as §1
Bacteroides fragilis [4] = test: Antimicrobial activity against Bacteroides fragilis under anaerobic conditions after 44 hrs by CLSI-M11-47 protocol based agar dilution method; type: functional; method in brief: as §1
[5] = tested on: Fusobacterium necrophorum; test: Antimicrobial activity against Fusobacterium necrophorum under anaerobic conditions after 44 hrs by CLSI-M11-47 protocol based agar dilution method; type: functional; method in brief: as §1
Clostridium baratii = test: Antimicrobial activity against Clostridium baratii under anaerobic conditions after 44 hrs by CLSI-M11-47 protocol based agar dilution method; type: functional
Gemella morbillorum = test: Antimicrobial activity against Gemella morbillorum under anaerobic conditions after 44 hrs by CLSI-M11-47 protocol based agar dilution method; type: functional; method in brief: as §2
Prevotella intermedia = test: Antimicrobial activity against Prevotella intermedia under anaerobic conditions after 44 hrs by CLSI-M11-47 protocol based agar dilution method; type: functional; method in brief: as §2
[6] = tested on: Actinomyces neuii subsp. anitratus; test: Antimicrobial activity against Actinomyces neuii subsp. anitratus under anaerobic conditions after 44 hrs by CLSI-M11-47 protocol based agar dilution method; type: functional, Winkia neuii subsp. anitrata; details: Winkia neuii; method in brief: as §1
Gemella sanguinis = test: Antimicrobial activity against Gemella sanguinis under anaerobic conditions after 44 hrs by CLSI-M11-47 protocol based agar dilution method; type: functional; method in brief: as §2
Prevotella oris = test: Antimicrobial activity against Prevotella oris under anaerobic conditions after 44 hrs by CLSI-M11-47 protocol based agar dilution method; type: functional; details: Segatella oris; method in brief: as §2
Bacteroides fragilis [7] = test: Antimicrobial activity against Bacteroides fragilis spp. under anaerobic conditions after 44 hrs by CLSI-M11-47 protocol based agar dilution method; type: functional; method in brief: as §1
[8] = tested on: Peptostreptococcus stomatis; test: Antimicrobial activity against Peptostreptococcus stomatis under anaerobic conditions after 44 hrs by CLSI-M11-47 protocol based agar dilution method; type: functional; method in brief: as §2
[9] = tested on: Clostridium celerecrescens; test: Antimicrobial activity against Clostridium celerecrescens under anaerobic conditions after 44 hrs by CLSI-M11-47 protocol based agar dilution method; type: functional; details: Lacrimispora celerecrescens; method in brief: as §1
Clostridium subterminale = test: Antimicrobial activity against Clostridium subterminale under anaerobic conditions after 44 hrs by CLSI-M11-47 protocol based agar dilution method; type: functional; method in brief: as §1
Clostridium perfringens = test: Antimicrobial activity against Clostridium perfringens under anaerobic conditions after 44 hrs by CLSI-M11-47 protocol based agar dilution method; type: functional
Bacteroides ovatus = test: Antimicrobial activity against Bacteroides ovatus under anaerobic conditions after 44 hrs by CLSI-M11-47 protocol based agar dilution method; type: functional; method in brief: as §1
Clostridium butyricum = test: Antimicrobial activity against Clostridium butyricum under anaerobic conditions after 44 hrs by CLSI-M11-47 protocol based agar dilution method; type: functional
Prevotella disiens = test: Antimicrobial activity against Prevotella disiens under anaerobic conditions after 44 hrs by CLSI-M11-47 protocol based agar dilution method; type: functional; method in brief: as §2
Anaerococcus = test: Antimicrobial activity against Anaerococcus sp. under anaerobic conditions after 44 hrs by CLSI-M11-47 protocol based agar dilution method; type: functional; method in brief: as §1
Prevotella buccae = test: Antimicrobial activity against Prevotella buccae under anaerobic conditions after 44 hrs by CLSI-M11-47 protocol based agar dilution method; type: functional; details: Segatella buccae; method in brief: as §2
[10] = tested on: Anaerococcus lactolyticus; test: Antimicrobial activity against Anaerococcus lactolyticus under anaerobic conditions after 44 hrs by CLSI-M11-47 protocol based agar dilution method; type: functional; method in brief: as §1
Prevotella tannerae = test: Antimicrobial activity against Prevotella tannerae under anaerobic conditions after 44 hrs by CLSI-M11-47 protocol based agar dilution method; type: functional; details: Alloprevotella tannerae; method in brief: as §2
[11] = tested on: Parabacteroides distasonis; test: Antimicrobial activity against Bacteroides distasonis under anaerobic conditions after 44 hrs by CLSI-M11-47 protocol based agar dilution method; type: functional; method in brief: as §1
Anaerococcus tetradius = test: Antimicrobial activity against Anaerococcus tetradius under anaerobic conditions after 44 hrs by CLSI-M11-47 protocol based agar dilution method; type: functional; method in brief: as §1
[12] = tested on: Paeniclostridium sordellii; test: Antimicrobial activity against Clostridium sordellii under anaerobic conditions after 44 hrs by CLSI-M11-47 protocol based agar dilution method; type: functional; details: Paraclostridium sordellii; method in brief: as §1
Clostridium symbiosum = test: Antimicrobial activity against Clostridium symbiosum under anaerobic conditions after 44 hrs by CLSI-M11-47 protocol based agar dilution method; type: functional; method in brief: as §1
Lacrimispora sphenoides = test: Antimicrobial activity against Clostridium sphenoides under anaerobic conditions after 44 hrs by CLSI-M11-47 protocol based agar dilution method; type: functional; method in brief: as §1
[13] = tested on: Prevotella melaninogenica; test: Antimicrobial activity against Prevotella melaninogenica under anaerobic conditions after 44 hrs by CLSI-M11-47 protocol based agar dilution method; type: functional; method in brief: as §2

For `Cc1ncc([N+](=O)[O-])n1CCO` [METRONIDAZOLE], the MIC50 [1] was 0.5 µg/mL (≈ 2.92 µM), the MIC90 [1] was 4 µg/mL (≈ 23.4 µM) and the MIC50 (Prevotella corporis) was 0.5 µg/mL (≈ 2.92 µM). The MIC90 (Prevotella corporis) was 2 µg/mL (≈ 11.7 µM), the MIC50 [2] was 0.06 µg/mL (≈ 0.351 µM) and the MIC90 [2] was 0.125 µg/mL (≈ 0.73 µM). The MIC50 (Schaalia odontolytica) was greater than 32 µg/mL, the MIC90 (Schaalia odontolytica) was greater than 32 µg/mL and the MIC50 [3] was 0.06 µg/mL (≈ 0.351 µM). It also gave an MIC90 [3] of 0.25 µg/mL (≈ 1.46 µM), an MIC50 (Parabacteroides merdae) of 1 µg/mL (≈ 5.84 µM) and an MIC90 (Parabacteroides merdae) of 2 µg/mL (≈ 11.7 µM). For the same compound, the MIC50 (Bacteroides fragilis [4]) was 1 µg/mL (≈ 5.84 µM), the MIC90 (Bacteroides fragilis [4]) was 2 µg/mL (≈ 11.7 µM) and the MIC50 [5] was 0.125 µg/mL (≈ 0.73 µM). The MIC90 [5] was 0.25 µg/mL (≈ 1.46 µM), the MIC50 (Clostridium baratii) was 0.5 µg/mL (≈ 2.92 µM) and the MIC90 (Clostridium baratii) was 4 µg/mL (≈ 23.4 µM). It also gave an MIC50 (Gemella morbillorum) of 1 µg/mL (≈ 5.84 µM), an MIC90 (Gemella morbillorum) of 4 µg/mL (≈ 23.4 µM) and an MIC50 (Prevotella intermedia) of 0.25 µg/mL (≈ 1.46 µM). It also gave an MIC90 (Prevotella intermedia) of 1 µg/mL (≈ 5.84 µM), an MIC50 [6] greater than 32 µg/mL and an MIC90 [6] greater than 32 µg/mL. The MIC50 (Gemella sanguinis) was 1 µg/mL (≈ 5.84 µM), the MIC90 (Gemella sanguinis) was 4 µg/mL (≈ 23.4 µM) and the MIC50 (Prevotella oris) was 0.5 µg/mL (≈ 2.92 µM). The MIC90 (Prevotella oris) was 2 µg/mL (≈ 11.7 µM), the MIC50 (Bacteroides fragilis [7]) was 1 µg/mL (≈ 5.84 µM) and the MIC90 (Bacteroides fragilis [7]) was 2 µg/mL (≈ 11.7 µM). For the same compound, the MIC50 [8] was 0.5 µg/mL (≈ 2.92 µM), the MIC90 [8] was 1 µg/mL (≈ 5.84 µM) and the MIC50 [9] was 0.5 µg/mL (≈ 2.92 µM). The MIC90 [9] was 4 µg/mL (≈ 23.4 µM), the MIC50 (Clostridium subterminale) was 0.5 µg/mL (≈ 2.92 µM) and the MIC90 (Clostridium subterminale) was 4 µg/mL (≈ 23.4 µM). It also gave an MIC50 (Clostridium perfringens) of 2 µg/mL (≈ 11.7 µM), an MIC90 (Clostridium perfringens) of 4 µg/mL (≈ 23.4 µM) and an MIC50 (Bacteroides ovatus) of 1 µg/mL (≈ 5.84 µM). For the same compound, the MIC90 (Bacteroides ovatus) was 2 µg/mL (≈ 11.7 µM), the MIC50 (Clostridium butyricum) was 0.5 µg/mL (≈ 2.92 µM) and the MIC90 (Clostridium butyricum) was 4 µg/mL (≈ 23.4 µM). It also gave an MIC50 (Prevotella disiens) of 0.5 µg/mL (≈ 2.92 µM), an MIC90 (Prevotella disiens) of 2 µg/mL (≈ 11.7 µM) and an MIC50 (Anaerococcus) of 1 µg/mL (≈ 5.84 µM). The MIC90 (Anaerococcus) was 4 µg/mL (≈ 23.4 µM), the MIC50 (Prevotella buccae) was 0.5 µg/mL (≈ 2.92 µM) and the MIC90 (Prevotella buccae) was 1 µg/mL (≈ 5.84 µM). For the same compound, the MIC50 [10] was 1 µg/mL (≈ 5.84 µM), the MIC90 [10] was 4 µg/mL (≈ 23.4 µM) and the MIC50 (Prevotella tannerae) was 0.5 µg/mL (≈ 2.92 µM). It also gave an MIC90 (Prevotella tannerae) of 2 µg/mL (≈ 11.7 µM), an MIC50 [11] of 1 µg/mL (≈ 5.84 µM) and an MIC90 [11] of 2 µg/mL (≈ 11.7 µM). For the same compound, the MIC50 (Anaerococcus tetradius) was 1 µg/mL (≈ 5.84 µM), the MIC90 (Anaerococcus tetradius) was 2 µg/mL (≈ 11.7 µM) and the MIC50 [12] was 0.5 µg/mL (≈ 2.92 µM). The MIC90 [12] was 4 µg/mL (≈ 23.4 µM), the MIC50 (Clostridium symbiosum) was 0.5 µg/mL (≈ 2.92 µM) and the MIC90 (Clostridium symbiosum) was 4 µg/mL (≈ 23.4 µM). For the same compound, the MIC50 (Lacrimispora sphenoides) was 0.5 µg/mL (≈ 2.92 µM), the MIC90 (Lacrimispora sphenoides) was 4 µg/mL (≈ 23.4 µM) and the MIC50 [13] was 0.5 µg/mL (≈ 2.92 µM). It also gave an MIC90 [13] of 1 µg/mL (≈ 5.84 µM).
